In ChEMBL document CHEMBL4265993, “Antibacterial Cyclic Lipopeptide Enamidonins with an Enamide-Linked Acyl Chain from a Streptomyces Species” (2018):
Values after ≈ are worked out from the molar mass of the structure shown. Active and inactive are the calls of the source. The calls are words filed in the database; no cut-off is given here.

Experiments:
Assay type in all cases: functional
Bacillus subtilis [1] = assay: Antibacterial activity against Bacillus subtilis assessed as diameter of inhibition zone after 24 hrs by disk diffusion method
Procedure, shortened: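 Disk diffusion. B. subtilis colonies cultured 24 h at 28 °C were suspended in sterile distilled water and inoculated onto nutrient agar. A 6 mm i.d. paper disk holding sample was placed on the plate, which was incubated 24 h at 28 °C. Read-out was the inhibition zone.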

Bacillus subtilis [2] = assay: Antibacterial activity against Bacillus subtilis KCTC 1021 after 24 hrs by two-fold serial dilution method; details: KCTC 1021, 24 h
Procedure, shortened: (§1)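 Broth microdilution MIC. Bacteria grown to mid-log phase in appropriate media and seeded in 96-well microtiter plates at 10^5 cells/mL. Treated with serial 2-fold dilutions of compounds prepared in DMSO, with ciprofloxacin as the reference drug. MIC determined in triplicate.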

Acinetobacter baumannii = assay: Antibacterial activity against Acinetobacter baumannii KCTC 2508 after 24 hrs by two-fold serial dilution method; details: KCTC 2508, 24 h; procedure, shortened: as §1
Escherichia coli = assay: Antibacterial activity against Escherichia coli CCARM 1356 after 24 hrs by two-fold serial dilution method; details: CCARM 1356, 24 h; procedure, shortened: as §1
Enterococcus faecalis = assay: Antibacterial activity against Enterococcus faecalis KCTC 5191 after 24 hrs by two-fold serial dilution method; details: KCTC 5191, 24 h; procedure, shortened: as §1
Pseudomonas aeruginosa = assay: Antibacterial activity against Pseudomonas aeruginosa KCTC 2004 after 24 hrs by two-fold serial dilution method; details: KCTC 2004, 24 h; procedure, shortened: as §1
Staphylococcus aureus [3] = assay: Antibacterial activity against Staphylococcus aureus RN4220 after 24 hrs by two-fold serial dilution method; details: RN4220, 24 h; procedure, shortened: as §1
Staphylococcus aureus [4] = assay: Antibacterial activity against methicillin-resistant Staphylococcus aureus CCARM 3506 after 24 hrs by two-fold serial dilution method; details: CCARM 3506, 24 h
Procedure, shortened: (§2)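 MIC by broth microdilution. Bacteria were grown to mid-log phase in appropriate growth media and seeded into 96-well plates at 10^5 cells/mL. Compounds, with ciprofloxacin as reference, were prepared in DMSO and tested as serial 2-fold dilutions. MICs were determined in triplicate.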

Staphylococcus aureus [5] = assay: Antibacterial activity against quinolone-resistant Staphylococcus aureus CCARM 3505 after 24 hrs by two-fold serial dilution method; details: CCARM 3505, 24 h; procedure, shortened: as §2
Streptococcus pneumoniae = assay: Antibacterial activity against Streptococcus pneumoniae KCTC 5412 after 24 hrs by two-fold serial dilution method; details: KCTC 5412, 24 h; procedure, shortened: as §1
Staphylococcus aureus [6] = assay: Antibacterial activity against methicillin-resistant Staphylococcus aureus CCARM 3167 after 24 hrs by two-fold serial dilution method; details: CCARM 3167, 24 h; procedure, shortened: as §2
Staphylococcus aureus [7] = assay: Antibacterial activity against quinolone-resistant Staphylococcus aureus CCARM 3519 after 24 hrs by two-fold serial dilution method; details: CCARM 3519, 24 h; procedure, shortened: as §2

Row | SMILES | diameter of the inhibition zone (DIZ) (Bacillus subtilis [1]) [mm] | MIC (Bacillus subtilis [2]) [mg/L] | MIC (Acinetobacter baumannii) [mg/L] | MIC (Escherichia coli) [mg/L] | MIC (Enterococcus faecalis) [mg/L] | MIC (Pseudomonas aeruginosa) [mg/L] | MIC (Staphylococcus aureus [3]) [mg/L] | MIC (Staphylococcus aureus [4]) [mg/L] | MIC (Staphylococcus aureus [5]) [mg/L] | MIC (Streptococcus pneumoniae) [mg/L] | MIC (Staphylococcus aureus [6]) [mg/L] | MIC (Staphylococcus aureus [7]) [mg/L] | Activity (Bacillus subtilis [1])
1 | CC(C)C[C@@H]1NC(=O)CN2C(=O)[C@H](CNC(=O)[C@@H](CNC(=O)/C=C/NC(=O)/C=C/C=C/CCC/C=C/CC[C@@H](C)O)NC1=O)NC2(C)C | 13.5 | 16 (≈ 23.8 µM) | > 128 | > 128 | 8 (≈ 11.9 µM) | > 128 | > 128 | 8 (≈ 11.9 µM) | 16 (≈ 23.8 µM) | > 128 | 32 (≈ 47.6 µM) | 16 (≈ 23.8 µM) | 
2 | CC[C@H](C)[C@@H]1NC(=O)[C@H]([C@@H](C)O)N2C(=O)[C@H](CNC(=O)[C@@H](CNC(=O)/C=C/NC(=O)/C=C/C=C/CCC/C=C/CC[C@@H](C)O)NC1=O)NC2(C)C | 13.5 | 16 (≈ 22.3 µM) | > 128 | > 128 | 64 (≈ 89.4 µM) | > 128 | 32 (≈ 44.7 µM) | 16 (≈ 22.3 µM) | 32 (≈ 44.7 µM) | > 128 | 64 (≈ 89.4 µM) | 32 (≈ 44.7 µM) | 
3 | C[C@@H](O)CC/C=C/CCC/C=C/C=C/C(=O)N/C=C/C(=O)NC[C@H]1NC(=O)[C@H](Cc2ccccc2)NC(=O)CNC(=O)[C@@H](N)CNC1=O |  |  |  |  |  |  |  |  |  |  |  |  | inactive
4 | CC(C)C[C@@H]1NC(=O)CNC(=O)[C@@H](N)CNC(=O)[C@@H](CNC(=O)/C=C/NC(=O)/C=C/C=C/CCC/C=C/CC[C@@H](C)O)NC1=O |  |  |  |  |  |  |  |  |  |  |  |  | inactive
5 | CC[C@H](C)[C@@H]1NC(=O)[C@H]([C@@H](C)O)NC(=O)[C@@H](N)CNC(=O)[C@@H](CNC(=O)/C=C/NC(=O)/C=C/C=C/CCC/C=C/CC[C@@H](C)O)NC1=O |  |  |  |  |  |  |  |  |  |  |  |  | inactive
6 | C[C@@H](O)CC/C=C/CCC/C=C/C=C/C(=O)N/C=C/C(=O)NC[C@H]1NC(=O)[C@H](Cc2ccccc2)NC(=O)CN2C(=O)[C@H](CNC1=O)NC2(C)C | 15 | 4 (≈ 5.67 µM) | > 128 | > 128 | > 128 | > 128 | > 128 | > 128 | > 128 | > 128 | > 128 | > 128 | 
7 | O=C(O)c1cn(C2CC2)c2cc(N3CCNCC3)c(F)cc2c1=O [CIPROFLOXACIN] |  | 0.0312 (≈ 0.0943 µM) | 0.25 (≈ 0.754 µM) | 64 (≈ 193 µM) | 1 (≈ 3.02 µM) |  |  |  | 32 (≈ 96.6 µM) |  | 4 (≈ 12.1 µM) |  | 
